The values below come from ChEMBL document CHEMBL2331187, “Efficient synthesis of 3H,3'H-spiro[benzofuran-2,1'-isobenzofuran]-3,3'-dione as novel skeletons specifically for influenza virus type B inhibition” (Eur J Med Chem, 2013).

Data set [1] relates to Human immunodeficiency virus 2. In words: Antiviral activity against Human immunodeficiency virus 2 ROD infected in MT4 cells assessed as inhibition of virus-induced cytopathogenicity by MTT assay. The format is functional, organism-based. The conditions noted are these: Human immunodeficiency virus 2, ISOLATE ROD. The procedure, abridged:
(§1)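 MTT-based CPE assay in MT4 cells. CC50 is the concentration that reduces viability of uninfected MT4 cells by 50%. EC50 is the concentration that improves viability of HIV-infected cells by 50%.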
In general terms: Cytopathic effects are the visible damage that an infection or toxin causes in cultured cells.

Data set [2] relates to Human immunodeficiency virus 1. Put plainly: Antiviral activity against Human immunodeficiency virus 1 3B infected in MT4 cells assessed as inhibition of virus-induced cytopathogenicity by MTT assay. Type of data set: functional, organism-based. The procedure, abridged: as §1
Data set [3] is described as follows: Cytotoxicity against human MT4 cells by MTT assay. Type of data set: cell-based. The essentials: as §1
Data set [4] is described as follows: Selectivity ratio of CC50 for MDCK cells to EC50 for Influenza B virus (B/Panama/45/1990). Type of data set: ADME, cell-based. The conditions noted are these: dog, read-out: Ratio CC50/EC50. The essentials: (§2)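 Confluent MDCK monolayers were mock-infected or infected with about 50-100 PFU of influenza virus per well. At read-out the medium was removed and cells were stained with fluorescein diacetate in PBS for 20 min at 35 °C. Fluorescence was read at ex 485/em 538 nm. CC50 and EC50 were derived from the fluorescence, and the selectivity index was taken as CC50/EC50.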

The test system of a further data set is Influenza A virus. Put plainly: Antiviral activity against Influenza A virus (A/Taiwan/1/1986(H1N1)) infected in MDCK cells assessed as inhibition of virus-induced cytopathogenicity at 1 hr post-infection measured after 3 days by fluorescein-diacetate based fluorimetric analysis. Type of data set: functional, organism-based. The procedure, abridged:
as §2

A short description of data set [5]: Cytotoxicity against MDCK cells after 3 days by fluorescein diacetate-based fluorimetric analysis. Type of data set: cell-based, Canis lupus familiaris. The conditions noted are these: dog. The essentials:
as §2

Data set [6] concerns Influenza B virus. Put plainly: Antiviral activity against Influenza B virus (B/Panama/45/1990) infected in MDCK cells assessed as inhibition of virus-induced cytopathogenicity at 1 hr post-infection measured after 3 days by fluorescein-diacetate based fluorimetric analysis. Type of data set: functional, cell-based. As to conditions: B/Panama/45/1990, MDCK. The essentials:
as §2

The test system of a further data set is MDCK. In words: Cytotoxicity against MDCK cells assessed as cell death at 500 uM after 3 days by fluorescein diacetate-based fluorimetric analysis. More on the design: species or system Canis lupus familiaris. As to conditions: dog, 72 h.
For another data set, the system named is Human alphaherpesvirus 2. In words: Antiviral activity against Herpes simplex virus 2 MS infected in Vero cells assessed as inhibition of virus-induced cytopathogenicity by MTT assay. The format is functional, organism-based. The conditions noted are these: Human alphaherpesvirus 2, MS. The procedure, abridged:
(§3)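 MTT-based CPE assay in Vero cells with HSV-1 strain F or HSV-2 strain MS. CC50 is the concentration that reduces viability of uninfected Vero cells by 50%. EC50 is the concentration that improves viability of HSV-infected cells by 50%.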

The next data set has as its system Human alphaherpesvirus 1. Put plainly: Antiviral activity against Herpes simplex virus 1 F infected in Vero cells assessed as inhibition of virus-induced cytopathogenicity by MTT assay. The format is functional, organism-based. The conditions noted are these: Human alphaherpesvirus 1, strain F. The procedure, abridged: as §3
Data set [7] is described as follows: Cytotoxicity against african green monkey Vero cells by MTT assay. The format is cell-based. As to conditions: chlorocebus sabaeus. The procedure, abridged:
as §3
For orientation: Formazan colour is commonly taken as a measure of viable cells.

Data set [8] in a line: Selectivity ratio of CC50 for MDCK cells to EC50 for Influenza B virus (B/Brisbane/60/2008). The format is ADME, cell-based. As to conditions: dog, read-out: Ratio CC50/EC50. The procedure, abridged:
as §2

In data set [9] the test system is Influenza B virus. Put plainly: Antiviral activity against Influenza B virus (B/Lee/40) infected in MDCK cells assessed as inhibition of virus-induced cytopathogenicity at 1 hr post-infection measured after 3 days by fluorescein-diacetate based fluorimetric analysis. Type of data set: functional, organism-based. As to conditions: B/Lee/1940, MDCK. The procedure, abridged:
as §2

A short description of data set [10]: Selectivity ratio of CC50 for MDCK cells to EC50 for Influenza B virus (B/Lee/40). Type of data set: ADME, cell-based. As to conditions: dog, read-out: Ratio CC50/EC50. The essentials:
as §2

For data set [11], the system named is Influenza B virus. Put plainly: Antiviral activity against Influenza B virus (B/Taiwan/2/62) infected in MDCK cells assessed as inhibition of virus-induced cytopathogenicity at 1 hr post-infection measured after 3 days by fluorescein-diacetate based fluorimetric analysis. The format is functional, organism-based. The procedure, abridged: as §2
A short description of data set [12]: Selectivity ratio of CC50 for MDCK cells to EC50 for Influenza B virus (B/Taiwan/2/62). The format is ADME, cell-based. As to conditions: dog, read-out: Ratio CC50/EC50. The procedure, abridged: as §2
Data set [13] relates to Influenza B virus. In words: Antiviral activity against Influenza B virus (B/Brisbane/60/2008) infected in MDCK cells assessed as inhibition of virus-induced cytopathogenicity at 1 hr post-infection measured after 3 days by fluorescein-diacetate based fluorimetric analysis. Type of data set: functional, cell-based. The conditions noted are these: B/Brisbane/60/2008, MDCK. The essentials:
as §2

Broadly, the EC50 is the midpoint of the concentration-response curve. Broadly, the CC50 is the concentration that lowers cell viability or growth by half.

For `Nc1ccn([C@H]2CC[C@@H](CO)O2)c(=O)n1` [ZALCITABINE], the EC50 in data set [1] and in [2] was 0.4 µM each time. In [3], the CC50 was determined as 75.2 µM.
On to `O=C1OC2(Oc3cc(F)ccc3C2=O)c2ccccc21` (stereo not given), for which the selectivity ratio in [4] was greater than 15. Further, the EC50 with Influenza A virus came to 100 µM; with Influenza B virus [6], 8.2 µM. The same compound came in with a CC50 at 72 h in data set [5] greater than 500 µM. The Activity with MDCK is given as greater than 20%.
With `O=c1[nH]cnc2c1ncn2[C@H]1CC[C@@H](CO)O1` [DIDANOSINE], the values for the EC50 in [1] and in data set [2] were 34.7 µM and 7.8 µM, respectively. Moreover, the CC50 in [3] is greater than 500 µM.
For `Nc1nc2c(ncn2COCCO)c(=O)[nH]1` [ACYCLOVIR], the figures for the concentration for a half-maximal effect (EC50) in the data set with Human alphaherpesvirus 2 and in the data set with Human alphaherpesvirus 1 were 58.6 µM and 1.7 µM, respectively. The compound further returned a CC50 in [7] greater than 50 µM.
With `COc1cc2c(cc1OC)C1(OC2=O)Oc2cc(C(C)C)ccc2C1=O` (stereo not given), in data set [4], the selectivity ratio was greater than 15. Besides, the EC50 in the data set with Influenza A virus was greater than 500 µM; in the data set with Influenza B virus [6], 33.3 µM. In addition, the CC50 at 72 h in data set [5] was greater than 500 µM. The Activity with MDCK stood at 47%.
On to `Cc1cc2c(cc1C)C(=O)C1(OC(=O)c3ccccc31)O2` (stereo not given), for which the EC50 in [1] is greater than 158 µM; in the data set with Influenza B virus [9] it was 16.1 µM; in the data set with Influenza B virus [11], 3.6 µM; in the data set with Influenza A virus, 23.4 µM; in the data set with Influenza B virus [6], 3 µM; in the data set on Human alphaherpesvirus 2 it was greater than 312 µM. Besides, the EC50 with Influenza B virus [13] was 4.8 µM; in [2], greater than 158 µM; in the data set with Human alphaherpesvirus 1 it was greater than 312 µM. For the same compound, the selectivity ratio in data set [8] was 30; in [10], 30; in data set [4] it was greater than 15; in data set [12], 30. The compound also came in with a CC50 at 72 h in data set [5] greater than 500 µM. Moreover, the results for the CC50 in data set [3] and in data set [7] were 158 µM and 312 µM, respectively.
